Screens from PubChem BioAssay.
b-catenin transl: modulators of beta-catenin nuclear translocation | HeLa beta-catenin nuclear translocation, immunofluorescence imaging | nuclear translocation activity, % at 5 µM | actives 0.3% (n = 190,000);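 active means nuclear translocation activity above 50% at 5 µM, with a well cell count of 50 or more; inconclusive means wells under 50 cells across six images, flagged as toxic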;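 further: per-cell ratio of nuclear to cytoplasmic median beta-catenin stain intensity; plate controls were DMSO negative control for no effect and GSK-3 inhibitor IX positive control for full effect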
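Read-out: Nuclear/cytoplasmic beta-catenin signal ratio, % activation | Assay system: Human HeLa cell line | Times: 24 h compound exposure at 37°C, 5% CO2 | Signal: Fluorescence imaging of beta-catenin antibody stain plus DAPI | Dosing: 5 µM primary, 0.02–20 µM confirmation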
Cl transport mod: modulates chloride dependent transport by human KCC2 | Q9H2X9 | KCC2 cells, thallium flux FluoZin-2 fluorescence | B-score of Tl+ flux slope (higher = more flux/activation; lower = inhibition) at 10 µM | actives 2.2% (n = 190,000);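 active means thallium flux slope and its plate-corrected score both differing from the plate sample mean at a set confidence after two filtering rounds, in either direction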;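 further: slope of fluorescence scaled to starting intensity during 10 to 20 s after thallium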
Redox H2O2 prof: compounds producing H2O2 with reducing agent – biochemical, NIH compound library profiling, artefact control for MLSCN library redox annotation, primary screen | activation, % at 10 µM | AID 878 | DTT-dependent redox cycling H2O2, phenol red/HRP absorbance; 100% = 100 µM peroxide control, 0% = buffer | actives 0.03% (n = 200,000);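 active means activation of at least 50% relative to the plate's high and low controls in the primary single-dose screen; inactive means activation below 50%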;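 further: compound incubated with DTT at 0.8 mM final as the reducing agent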
MT stabilize HCS: microtubule stabilizers in HeLa cells; HeLa tubulin immunostaining HCS, 24 h; share of cells brighter than vehicle mean+2SD; % tubulin-high responders, % at 10 µM; actives 0.83% (n = 200,000);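 active means plate Z-score above 3 for both tubulin-high and condensed-nucleus cell shares, with cell loss under 80%, at 10 µM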;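 further: anti alpha tubulin signal scored within the nucleus-defined area of each cell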
ROMK mod: modulates human ROMK potassium channel activity; P48048; Tet-inducible ROMK, thallium flux fluorescence; actives lie on both sides; B-score at 10 µM; actives 2% (n = 130,000); AID 1918;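 active means signal ratio slope over the read window, or its plate-corrected B-score, at least 3 SD from the plate mean, either direction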;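 further: B-score of the F/F0 ratio slope over 7 to 12 s after thallium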
ROMK hit retest: human ROMK channel modulation, retest confirmation; shares compounds with ROMK mod; ROMK thallium flux, fluorescence ratio; hits give low values; normalized thallium flux (F/F0 slope) at 10 µM; actives 54% (n = 3,000); AID 1917;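 active means Flux at 10 µM at least 3 SD below or above vehicle control mean in one or both replicates; inconclusive means no clear call, values can overlap the other calls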
* marks the source's active call; other numbers are inactive results; ? = inconclusive; · = not tested or not shown. A selection: hits, their analogues and other compounds. The true share with any hit is near 3.7%.

SMILES	b-catenin transl	Cl transport mod	Redox H2O2 prof	MT stabilize HCS	ROMK mod	ROMK hit retest
CC(C)(C)Nc1nc(NN)nc(NC(C)(C)C)n1	5	0.053	-4	2	-5.2*	0.051*
O=C(NCCN1C(=O)CSC1=O)C1CC(=O)N(c2ccccc2)C1 (stereo not drawn)	·	0.64	0	3	0.91*	0.081
Cc1ccc(-c2csc(N(C)C(=O)c3c(C)nn(-c4ccccc4)c3Cl)n2)cc1	-1	0.098	-1	1	·	·
Cc1ccsc1/C=N/NC(=O)Cc1cccn1C	0	-0.01	1	4	-0.79	·
CCn1c(/C=C/c2c(C)[nH]c3ccccc23)nc2ccccc2c1=O	10	-1.4	0	16	·	0.047*
COc1ccccc1/C=C/C(=O)Nc1cccc(C(C)=O)c1	-5	-0.74	-1	3	-2.2	·
Cn1c(/C(C#N)=C/c2cccc(O)c2)nc2ccccc21	4	-2.3	-1	2	-5*	0.049*
Cc1cccc(N(C(=O)c2csnn2)C(C(=O)NC(C)(C)C)c2cccnc2)c1 (stereo not drawn)	0	0.69	0	1	2.2*	0.077
CCOC(=O)c1c(NC(=O)C(C)N2CCN(S(=O)(=O)c3cccs3)CC2)sc2c1CCC(C)C2 (stereo not drawn)	-1	1.1	0	2	·	·
COc1cc(NC(=O)c2c(F)cccc2F)c(Cl)cc1Cl	-1	0.74	-2	4	-0.9	·
O=C(NCc1cccnc1)c1ccc(Cn2c(=S)[nH]c3ccc(Br)cc3c2=O)cc1	-4	2	1	3	-0.9	·
C=C1CCC2C(C)(C)[C@H](O)CC[C@@]2(C)[C@@H]1COc1cc(=O)oc2ccccc12 (stereo partly drawn)	0	0.12	0	3	-0.061	·
O=C(NCc1ccco1)C1CC(c2ccc(Cl)cc2)=NO1 (stereo not drawn)	2	-0.48	1	1	4.6*	0.093
N#CC1(c2ccc(NC(=O)c3ccccc3)cc2)CCCC1	0	0.97	-3	3	2.3*	0.094
CCCNC(=O)c1cc(-c2ccc(Br)cc2)on1	-4	-0.65	0	5	·	0.08
COc1ccc(C2C(C#N)=C(N)OC(C(C)(C)C)=C2C#N)cc1OC (stereo not drawn)	-2	·	-1	2	-2.3*	0.068*
CN(C)S(=O)(=O)c1ccc(C(=O)Nc2nc(-c3ccccc3)c(C(=O)c3ccccc3)s2)cc1	-1	0.34	0	6	1.2*	0.09
CCN(C(=O)c1cc2c(=O)[nH]c3ccc(C)cc3c2s1)c1ccc(OC)cc1	0	0.29	·	·	-0.65	·
COc1ccc(N=C2S/C(=C\c3ccc(OCC(=O)O)cc3)C(=O)N2CCc2c[nH]c3ccccc23)cc1	1	-0.56	-2	2	8.5*	0.12*
Cc1ccc(S(=O)(=O)N2CCN(C(=O)Cn3nc(C(=O)O)c4ccccc4c3=O)CC2)cc1	-3	-0.79	·	·	·	·
O=C(/C=C\Nc1ccc(Cl)cn1)c1ccc(Br)cc1	0	0.93	0	3	-1.6	·
COc1ccc(CN(Cc2cccnc2)C(=S)NCCc2ccccc2)cc1OC	·	-2	1	3	·	·
Cc1cc(C)n2nc(/C(C#N)=C/c3ccccn3)c(C#N)c2n1	0	0.37	0	7	-2.4*	0.044*
COc1ccccc1OCC(=O)N(Cc1nc(-c2ccccc2)no1)C1CCCCC1	·	-0.55	2	3	·	0.079
O=C1/C(=C/c2ccccn2)SC(=S)N1N1CCOCC1	1	-0.43	·	·	·	·
COc1ccccc1N=C(C)C1=C(O)CC(c2ccccc2)CC1=O (stereo not drawn)	52*	-2.5	-1	7	8*	0.082
O=[N+]([O-])c1cc(/C=N/O)ccc1N1CCCC1	6	-0.98	0	6	-3.4*	?
CCC(NC(=O)Nc1nnc(C(F)(F)F)s1)(C(F)(F)F)C(F)(F)F	5	·	-1	4	-5.8*	0.062*
CN(C(=O)CO/N=C/c1ccc(OC(F)F)cc1)C1CCS(=O)(=O)C1 (stereo not drawn)	-2	0.46	-1	3	-10*	0.073
